# Measured values taken from PMC3404614 (Biochimica et Biophysica Acta, 2012).
# Where “and” joins values, the source holds several entries; their conditions need not be identical. Equal values may be shown once. Read-outs that look alike come from different tables or passages of the source.
# Columns and labels:
# PKC = experiment: Effect of PKC inhibition on CCK- and TPA-stimulated pY416 Yes phosphorylation; format: cell-based, rat
# Summary of the method: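 Rat acini were pretreated with the PKC inhibitor GF109203X (5 µM) during preincubation, then incubated with 100 nM CCK (1 min) or 1 µM TPA (2.5 min) at 37 °C. Lysates were immunoprecipitated with anti-Yes and blotted for pY416 Src family and total Yes, quantified by densitometry. Results are expressed as % of control, mean ± S.E., n=4.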
# Yes kinase [1] = format: cell-based, rat; settings: for association of Yes with p125FAK, PYK2, PI3K, PKD, p130Cas, Shc and PKCδ (Co-IP) / association of Yes with Raf, Cbl or ERK1/2 (Co-IP): CCK 100 nM 2.5 min or TPA 1 µM 5 min; for association of Yes with p125FAK, PYK2, PI3K, PKD, p130Cas, Shc and PKCδ (Co-IP): 8 experiments; for association between Yes and PI3K / association of Yes with autophosphorylated forms pY397 p125FAK and pY402 PYK2: CCK or TPA; for direct association of Raf, Cbl or ERK1/2 with Yes, reverse Co-IP: Cbl or ERK1/2 antibodies, detection with Yes antibodies; for association of Yes with Cbl or Erk 1/2 (Co-IP), discussion / association of Yes with focal adhesion kinases, PKCδ, Shc, p130Cas, PI3K, PTEN and PKD (Co-IP): TPA and CCK, physiological and supramaximal concentrations
# PKC-δ and Src = settings: PC-12 cells and parotid cells; cited from earlier work
# Lyn [2] = settings: pancreatic acini; cited from earlier work
# Yes kinase [3] = format: cell-based, rat; settings: for Yes pY416 phosphorylation, time course, 1 min: 1 min incubation; for tmax (Yes pY416 phosphorylation) / t1/2 (Yes pY416 phosphorylation): CCK (100 nM) or TPA (1 µM)
# Summary of the method: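 Collagenase-dispersed rat acini were preincubated 2 h at 37 °C, then incubated with CCK (100 nM) or TPA (1 µM) for times up to 15 min. Yes was immunoprecipitated (4 µg anti-Yes, protein G, overnight 4 °C), then blotted for pY416 and total Yes and read by densitometry. Values are % of zero-time control, mean ± S.E., n=7, with t1/2 from curve fitting.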
# [4] = tested on: endoplasmic reticulum Ca^2+-ATPase; experiment: Effect of Ca2+ depletion on CCK- and TPA-stimulated pY416 Yes phosphorylation; format: cell-based, rat; settings: for inhibition of TPA-/CCK-stimulated Yes activation (thapsigargin, words): TPA and CCK as stimulants
# [5] = tested on: [Ca^2+i] increase stimulated by CCK; settings: thapsigargin, calcium-free medium; cited from earlier work
# Lyn [6] = settings: cited from earlier work
# Yes kinase [7] = format: cell-based, rat
# Summary of the method: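 Rat pancreatic acini were prepared by collagenase digestion, preincubated 2 h at 37 °C in HEPES buffer (pH 7.45), then exposed to graded concentrations of CCK or CCK-JMV at 37 °C. Yes was immunoprecipitated from lysates and immunoblotted for pY416 Src family, with total Yes as loading control, and quantified by densitometry.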
# Yes = settings: cited from earlier work; for activation of Yes by EGF and PDGF: hepatocytes and fibroblasts
# Fyn = settings: cited from earlier work
# Hck = settings: endothelial cells; cited from earlier work
# Src = settings: cited from earlier work
# adenylate cyclase = settings: cited from earlier work; for activation of PLC cascades or adenylate cyclase: pancreatic acinar cell; for adenylate cyclase activation: rat pancreatic acini
# SFK = settings: cited from earlier work
# Akt = experiment: pS473 Akt phosphorylation by pancreatic growth factors; format: cell-based; settings: rat pancreatic acini; data not shown
# cSrc = settings: murine fibroblasts; cited from earlier work
# CCK2 receptors = experiment: CCK2 receptor ligands: pY416 Yes phosphorylation in rat pancreatic acini; format: cell-based; settings: gastrin 10 nM, 1 min
# [8] = from CCK-JMV partial stimulation
molecule,measurement,setting,value
CN(C)CCCn1cc(C2=C(c3c[nH]c4ccccc34)C(=O)NC2=O)c2ccccc21 [GF109203X],decrease in CCK-stimulated activation of Yes by PKC inhibitor,PKC; GF109203X + CCK,80%
same,"inhibition of TPA-/CCK-stimulated Yes activation (PKC inhibitor, words)",PKC; TPA and CCK as stimulants,inhibit TPA−/CCK-stimulated Yes
"CCCCCCCCCCCCCC(=O)O[C@@H]1[C@@H](C)[C@@]2(O)[C@@H](C=C(CO)C[C@]3(O)C(=O)C(C)=C[C@@H]23)[C@@H]2C(C)(C)[C@]12OC(C)=O [TPA, 12-O-tetradecanoylphorbol-13-acetate]","association of Yes with p125FAK, PYK2, PI3K, PKD, p130Cas, Shc and PKCδ (Co-IP)",Yes kinase [1],produced an increase in the association of Yes
same,"association of Yes with Raf, Cbl or ERK1/2 (Co-IP)",Yes kinase [1]; data not shown,"not with Raf, Cbl or ERK1/2"
same,association between Yes and PI3K,Yes kinase [1],stimulated an association between Yes and PI3K
same,association of Yes with autophosphorylated forms pY397 p125FAK and pY402 PYK2,Yes kinase [1],stimulates an association of Yes with each of their specific autophosphorylated forms
same,"direct association of Raf, Cbl or ERK1/2 with Yes, reverse Co-IP",Yes kinase [1],did not obtained any stimulated direct association with Yes
same,"association of Yes with Cbl or Erk 1/2 (Co-IP), discussion",Yes kinase [1],not with Cbl or Erk 1/2
same,"association of Yes with focal adhesion kinases, PKCδ, Shc, p130Cas, PI3K, PTEN and PKD (Co-IP)",Yes kinase [1],stimulate the association of Yes
same,association of PKC-δ and Src,PKC-δ and Src,neither TPA nor carbachol stimulated the association of PKC-δ and Src
same,"association of Lyn with PKC-δ, Shc, p125FAK and Pyk-2",Lyn [2],"stimulated its association with PKC-δ, Shc, p125FAK and Pyk-2"
same,"Yes pY416 phosphorylation, time course, 1 min","Yes kinase [3]; means±S.E., 7 experiments",153±25 % of control
same,tmax (Yes pY416 phosphorylation),Yes kinase [3]; 7 experiments,2.49±0.29 min
same,t1/2 (Yes pY416 phosphorylation),"Yes kinase [3]; means±S.E., 7 experiments",1.25±0.24 min
same,"Yes pY416 phosphorylation, time course, 2.5 min","Yes kinase [3]; TPA, 2.5 min, means±S.E., 7 experiments, p<0.05",266±47 % of control
same,duration of increased Yes pY416 phosphorylation,Yes kinase [3]; sustained increase,15 min
C/C=C(/C)C(=O)O[C@H]1C(C)=C2[C@H]([C@@H]1OC(=O)CCCCCCC)[C@@](C)(OC(C)=O)C[C@H](OC(=O)CCC)[C@@]1(O)[C@H]2OC(=O)[C@@]1(C)O [Thapsigargin],"inhibition of TPA-/CCK-stimulated Yes activation (thapsigargin, words)",[4],inhibit TPA−/CCK-stimulated Yes
same,"inhibition of TPA-/CCK-stimulated Yes activation (thapsigargin, words)",[4]; listed as thapsigargin,did not completely inhibit CCK-stimulated Yes activation
same,reduction of CCK-stimulated Yes activation by thapsigargin (Ca2+ depletion),"[4]; thapsigargin, calcium-depleting conditions, + CCK",71%
same,inhibition of CCK-stimulated [Ca2+]i increase,[5],completely inhibit
C[N+](C)(C)CCOC(N)=O [carbachol],association of PKC-δ and Src,PKC-δ and Src,neither TPA nor carbachol stimulated the association of PKC-δ and Src
same,Lyn activation in pancreatic acinar cells,Lyn [6],activated
COOH-terminal octapeptide of cholecystokinin [CCK],"association of Yes with p125FAK (Co-IP), low CCK","Yes kinase [1]; CCK 100 pM and 0.1 nM, 2.5 min",not with ^p125FAK
same,"association of Yes with Raf, Cbl or ERK1/2 (Co-IP), low CCK","Yes kinase [1]; CCK 100 pM and 0.1 nM, data not shown","with Raf, Cbl or ERK1/2 (data not shown)"
same,"association of Yes with p125FAK, PYK2, PI3K, PKD, p130Cas, Shc and PKCδ (Co-IP)",Yes kinase [1],produced an increase in the association of Yes
same,"association of Yes with Raf, Cbl or ERK1/2 (Co-IP)",Yes kinase [1]; data not shown,"not with Raf, Cbl or ERK1/2"
same,association between Yes and PI3K,Yes kinase [1],stimulated an association between Yes and PI3K
same,association of Yes with autophosphorylated forms pY397 p125FAK and pY402 PYK2,Yes kinase [1],stimulates an association of Yes with each of their specific autophosphorylated forms
same,"direct association of Raf, Cbl or ERK1/2 with Yes, reverse Co-IP",Yes kinase [1],did not obtained any stimulated direct association with Yes
same,"association of Yes with Cbl or Erk 1/2 (Co-IP), discussion",Yes kinase [1],not with Cbl or Erk 1/2
same,"association of Yes with focal adhesion kinases, PKCδ, Shc, p130Cas, PI3K, PTEN and PKD (Co-IP)",Yes kinase [1],stimulate the association of Yes
same,"association of Lyn with PKC-δ, Shc, p125FAK and Pyk-2",Lyn [2],"stimulated its association with PKC-δ, Shc, p125FAK and Pyk-2"
same,"Yes pY416 phosphorylation, time course, 1 min","Yes kinase [3]; means±S.E., 7 experiments",310±43 % of control
same,tmax (Yes pY416 phosphorylation),Yes kinase [3]; 7 experiments,1 min and 0.98±0.14 min
same,t1/2 (Yes pY416 phosphorylation),"Yes kinase [3]; means±S.E., 7 experiments",0.309±0.042 min and 0.31±0.04 min
same,"Yes pY416 phosphorylation, time course, 30 s","Yes kinase [3]; CCK, 30-second incubation, means±S.E., 7 experiments, p<0.05",278±27 % of control
same,maximal stimulation of Y416 phosphorylation of Yes,"Yes kinase [7]; CCK 100 nM, means±S.E., 5 experiments",280±16 % of control
same,lowest concentration with detectable increase in Y416 phosphorylation of Yes,Yes kinase [7]; CCK dose-response,10 pM
same,share of CCK stimulation of Yes mediated by high affinity CCK1 receptor state,Yes kinase [7]; [8],64%
same,share of CCK stimulation of Yes mediated by low affinity CCK1 receptor state,Yes kinase [7]; [8],36%
same,Lyn activation in pancreatic acinar cells,Lyn [6],activated
same,activation of Yes through CCK2 receptors,Yes; rat pancreatic acinar cell line AR42J,activate Yes through CCK2 receptors
Endothelin-1: interacts with ET-1 and ET-3 receptors in the pancreatic acinar cell,Fyn activation by endothelin,Fyn; endothelial cells,activated the SFK Fyn
same,Hck inhibition by endothelin,Hck,inhibited
same,Src inhibition by endothelin,Src; endothelial cells,inhibited
same,activation of PLC cascades or adenylate cyclase,adenylate cyclase,does not activate PLC cascades nor activate adenylate cyclase
same,activation of PLC cascades or adenylate cyclase,adenylate cyclase; listed as endothelin,does not stimulate phospholipase C or adenylate cyclase
same,SFK activation by endothelin,SFK; different cells,activates SFKs in different cells
same,Lyn activation in pancreatic acinar cells,Lyn [6],weakly stimulated
same,Yes activity with endothelin,Yes; endothelial cells,unaltered
"Epidermal growth factor (NSNTGCPPSYDGYCLNGGVCMYVESVDRYVCNCVIGYIGERCQHRDLRWWKLR; UniProt P07522 974-1026, looked up) [EGF]",pS473 Akt phosphorylation,Akt,stimulated pS473 Akt phosphorylation
same,cSrc activation,cSrc,"activate the SFK, cSrc"
same,activation of Yes by EGF and PDGF,Yes,stimulated activation of Yes
Gastrin,pY416 Yes phosphorylation by gastrin,CCK2 receptors,did not produce any increase in pY416 Yes phosphorylation
Secretin: activates adenylate cyclase in rat pancreatic acini,adenylate cyclase activation,adenylate cyclase,activates adenylate cyclase
same,SFK activation by secretin,SFK; other studies,activated the SFKs
same,Lyn activation in pancreatic acinar cells,Lyn [6],weakly stimulated
basic fibroblast growth factor [bFGF],pS473 Akt phosphorylation,Akt,stimulated pS473 Akt phosphorylation
same,cSrc activation,cSrc,"activate the SFK, cSrc"
same,SFK activation in pancreatic acinar cells,"SFK; bFGF, pancreatic acinar cells",not activate SFK
bombesin,Lyn activation in pancreatic acinar cells,Lyn [6],activated
insulin-like growth factor 1 [IGF-1],pS473 Akt phosphorylation,Akt,stimulated pS473 Akt phosphorylation
same,Src activation by IGF,Src; differentiating preadipocytes,stimulates Src activation
insulin: pancreatic growth factor,pS473 Akt phosphorylation,Akt,stimulated pS473 Akt phosphorylation
same,Fyn activation by insulin,Fyn; ovarian cells,stimulates Fyn activation
same,SFK activation by insulin,SFK; skeletal muscle cells,stimulates SFK activation
platelet-derived growth factor [PDGF],pS473 Akt phosphorylation,Akt,stimulated pS473 Akt phosphorylation
same,cSrc activation,cSrc,"activate the SFK, cSrc"
same,activation of Yes by EGF and PDGF,Yes,stimulated activation of Yes
vasoactive intestinal peptide [VIP],adenylate cyclase activation,adenylate cyclase,activates adenylate cyclase
